The values that follow come from ChEMBL document CHEMBL4251704, “Discovery of Pyridopyrimidinones as Potent and Orally Active Dual Inhibitors of PI3K/mTOR” (ACS Med Chem Lett, 2018).

Broadly, the inhibition is the percentage by which the read-out fell short of the control. The term fraction unbound denotes free concentration divided by total concentration. Low values mean little free substance, high ones much free substance. A word on the IC50: it is the concentration needed to halve the response being measured. By AUC(0-t) is commonly meant the area under the concentration-time curve up to a stated or last time point. Read a high AUC(0-t) as high exposure. Broadly, the Cmax is the maximum level reached in the sampled fluid or tissue. One may read the Tmax as the time at which the peak concentration occurs. The term half-life denotes the time in which the quantity being followed falls by half. A higher half-life goes with slow loss. For orientation: clearance means a measure of how efficiently the substance is removed, as volume per time. Read a low clearance as a low capacity for elimination.

The target in data set [1] is T1, Phosphatidylinositol 4,5-bisphosphate 3-kinase catalytic subunit alpha isoform (Homo sapiens, UniProt P42336). In words: Inhibition of PI3Kalpha in human MCF7 cells assessed as reduction in AKT phosphorylation at 1 uM after 2 hrs by ELISA relative to control. In kind it is cell-based. In general terms: An ELISA detects its analyte on a solid surface through an enzyme-linked reagent.
T1 sequence (P42336 whole entry, canonical isoform): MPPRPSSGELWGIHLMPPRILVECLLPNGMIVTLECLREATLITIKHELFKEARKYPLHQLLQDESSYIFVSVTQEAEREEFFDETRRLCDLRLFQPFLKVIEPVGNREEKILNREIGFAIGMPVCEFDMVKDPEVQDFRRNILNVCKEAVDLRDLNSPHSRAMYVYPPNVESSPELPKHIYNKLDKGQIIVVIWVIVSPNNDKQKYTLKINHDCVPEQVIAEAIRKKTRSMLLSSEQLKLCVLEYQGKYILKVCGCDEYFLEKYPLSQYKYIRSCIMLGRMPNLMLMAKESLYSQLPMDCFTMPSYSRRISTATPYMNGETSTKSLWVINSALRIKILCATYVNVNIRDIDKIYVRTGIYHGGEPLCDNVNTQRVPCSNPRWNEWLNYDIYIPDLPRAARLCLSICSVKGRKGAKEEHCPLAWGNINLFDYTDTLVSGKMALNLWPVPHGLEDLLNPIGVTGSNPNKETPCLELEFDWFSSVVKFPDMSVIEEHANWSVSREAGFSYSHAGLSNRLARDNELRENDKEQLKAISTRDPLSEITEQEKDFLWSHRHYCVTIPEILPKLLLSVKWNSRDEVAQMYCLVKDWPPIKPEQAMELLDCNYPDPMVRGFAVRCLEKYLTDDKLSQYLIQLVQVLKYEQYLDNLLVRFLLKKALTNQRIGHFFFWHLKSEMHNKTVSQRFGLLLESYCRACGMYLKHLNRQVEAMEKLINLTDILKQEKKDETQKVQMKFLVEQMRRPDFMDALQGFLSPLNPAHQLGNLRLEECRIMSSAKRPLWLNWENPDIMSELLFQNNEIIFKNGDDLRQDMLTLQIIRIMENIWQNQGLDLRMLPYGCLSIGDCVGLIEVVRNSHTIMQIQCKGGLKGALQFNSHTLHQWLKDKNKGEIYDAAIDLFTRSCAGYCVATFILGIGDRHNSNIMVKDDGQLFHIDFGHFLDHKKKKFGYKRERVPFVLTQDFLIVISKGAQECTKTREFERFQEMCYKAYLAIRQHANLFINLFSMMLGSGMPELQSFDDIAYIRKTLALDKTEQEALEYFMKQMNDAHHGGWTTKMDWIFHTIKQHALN

The nature of data set [2]: Protein binding in mouse plasma. In kind it is ADME, cell-free.
Data set [3] has as its target T1, Phosphatidylinositol 4,5-bisphosphate 3-kinase catalytic subunit alpha isoform. In words: Inhibition of PI3Kalpha in human MCF7 cells assessed as reduction in AKT phosphorylation after 4 hrs by ADP-Glo assay. In kind it is cell-based. An outline of the steps: (§1)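 MCF-7 cells were incubated with compound for 4 h. Phosphorylation of Akt at S473 and of p70s6k at T389 was read by […], and IC50 was derived.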

The target of data set [4] is T2, Serine/threonine-protein kinase mTOR (Homo sapiens, UniProt P42345). In words: Inhibition of mTOR in human MCF7 cells assessed as reduction in P70S6K phosphorylation after 4 hrs by […] assay. The format is cell-based. An outline of the steps: as §1
(In general: ADP-Glo first removes unused ATP, then detects ADP through luciferase.)

The nature of data set [5]: AUC (0 to last) in mouse at 3 mg/kg, po. In kind it is ADME, organism-based. On the set-up: dose 3 mg/kg, time 0 - last, route oral. The note with it: in vivo. An outline of the steps: (§2)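 Single oral dose of 3 mg/kg to mice, given in 10% DMSO/65% PEG400/25% H2O or in 10% DMSO/80% PEG400/10% H2O depending on the compound. Plasma exposure was measured.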
A short description of data set [6]: Cmax in mouse at 3 mg/kg, po. The format is ADME, organism-based. On the set-up: dose 3 mg/kg, route oral. The note with it: in vivo. An outline of the steps:
as §2

Data set [7] has as its target T1, Phosphatidylinositol 4,5-bisphosphate 3-kinase catalytic subunit alpha isoform. In words: Inhibition of PI3Kalpha (unknown origin) using PIP2 as substrate measured after 30 mins by HTRF assay. A general note: Time-resolved FRET reads energy transfer from a long-lived donor to a nearby acceptor.
The nature of data set [8]: Volume of distribution at steady state in mouse at 1 mg/kg, iv. The format is ADME, organism-based. The note with it: in vivo, read-out: Vdss. In outline:
(§3)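 Mice were dosed intravenously at 1 mg/kg. The vehicle was either 10% DMSO/65% PEG400/25% H2O or 10% DMSO/80% PEG400/10% H2O, depending on the compound.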

Data set [9] in a line: Tmax in mouse at 3 mg/kg, po. The format is ADME, organism-based. The note with it: in vivo. In outline: as §2
Data set [10] has as its target PI3-kinase p110-delta/p85-alpha (Homo sapiens, UniProt O00329). The data set can be described thus: Inhibition of human PI3K p110delta/p85alpha using phosphatidylinositol 4,5-bisphosphate as substrate after 30 mins by HTRF assay. The format is protein-complex assay.
Data set [11] is described as follows: AUC (0 to last) in mouse at 1 mg/kg, iv. The note with it: in vivo. The format is ADME, organism-based. On the set-up: dose 1 mg/kg, time 0 - last, route intravenous. In outline:
as §3

Data set [12] can be described thus: Protein binding in human plasma. In kind it is ADME, cell-free.
A further data set relates to PC-3M. The data set can be described thus: Antitumor activity against human PC3M cells xenografted in Balb/c mouse assessed as tumor growth inhibition administered orally once daily for 21 days measured twice a week during compound dosing. The format is functional, cell-based. In outline:
(§4)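 Nude mice bearing PC-3M tumors received 1, 3 or 10 mg/kg by oral gavage once daily for 21 days, with 10 mice per group.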

Data set [13] is described as follows: Oral bioavailability in mouse at 3 mg/kg. The format is ADME, organism-based. The note with it: in vivo. In outline: as §2
Another data set deals with PI3K p110 beta/p85 alpha (Homo sapiens, UniProt P42338). The data set can be described thus: Inhibition of human PI3K p110beta/p85alpha using phosphatidylinositol 4,5-bisphosphate as substrate after 30 mins by HTRF assay. The format is protein-complex assay.
Sequence of PI3K p110 beta/p85 alpha (P27986 whole entry, canonical isoform): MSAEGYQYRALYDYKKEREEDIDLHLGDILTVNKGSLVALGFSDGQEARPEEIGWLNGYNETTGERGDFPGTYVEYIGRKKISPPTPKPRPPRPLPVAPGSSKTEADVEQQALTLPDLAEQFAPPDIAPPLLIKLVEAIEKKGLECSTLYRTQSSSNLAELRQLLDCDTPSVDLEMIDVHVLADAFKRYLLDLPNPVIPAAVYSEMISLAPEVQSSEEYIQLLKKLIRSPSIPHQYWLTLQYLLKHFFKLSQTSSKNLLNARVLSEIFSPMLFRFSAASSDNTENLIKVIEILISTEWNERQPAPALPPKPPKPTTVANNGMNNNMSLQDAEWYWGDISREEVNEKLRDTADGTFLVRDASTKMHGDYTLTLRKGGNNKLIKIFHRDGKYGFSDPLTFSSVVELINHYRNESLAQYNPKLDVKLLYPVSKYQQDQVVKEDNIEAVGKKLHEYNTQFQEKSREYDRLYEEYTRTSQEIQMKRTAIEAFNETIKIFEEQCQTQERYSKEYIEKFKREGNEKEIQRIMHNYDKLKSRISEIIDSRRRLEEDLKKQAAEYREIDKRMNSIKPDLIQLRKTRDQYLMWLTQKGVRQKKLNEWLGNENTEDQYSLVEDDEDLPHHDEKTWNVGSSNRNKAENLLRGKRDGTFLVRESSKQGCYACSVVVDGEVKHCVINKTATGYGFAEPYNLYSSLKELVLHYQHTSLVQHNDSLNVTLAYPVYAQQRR
Sequence of PI3K p110 beta/p85 alpha (P42338 whole entry, canonical isoform): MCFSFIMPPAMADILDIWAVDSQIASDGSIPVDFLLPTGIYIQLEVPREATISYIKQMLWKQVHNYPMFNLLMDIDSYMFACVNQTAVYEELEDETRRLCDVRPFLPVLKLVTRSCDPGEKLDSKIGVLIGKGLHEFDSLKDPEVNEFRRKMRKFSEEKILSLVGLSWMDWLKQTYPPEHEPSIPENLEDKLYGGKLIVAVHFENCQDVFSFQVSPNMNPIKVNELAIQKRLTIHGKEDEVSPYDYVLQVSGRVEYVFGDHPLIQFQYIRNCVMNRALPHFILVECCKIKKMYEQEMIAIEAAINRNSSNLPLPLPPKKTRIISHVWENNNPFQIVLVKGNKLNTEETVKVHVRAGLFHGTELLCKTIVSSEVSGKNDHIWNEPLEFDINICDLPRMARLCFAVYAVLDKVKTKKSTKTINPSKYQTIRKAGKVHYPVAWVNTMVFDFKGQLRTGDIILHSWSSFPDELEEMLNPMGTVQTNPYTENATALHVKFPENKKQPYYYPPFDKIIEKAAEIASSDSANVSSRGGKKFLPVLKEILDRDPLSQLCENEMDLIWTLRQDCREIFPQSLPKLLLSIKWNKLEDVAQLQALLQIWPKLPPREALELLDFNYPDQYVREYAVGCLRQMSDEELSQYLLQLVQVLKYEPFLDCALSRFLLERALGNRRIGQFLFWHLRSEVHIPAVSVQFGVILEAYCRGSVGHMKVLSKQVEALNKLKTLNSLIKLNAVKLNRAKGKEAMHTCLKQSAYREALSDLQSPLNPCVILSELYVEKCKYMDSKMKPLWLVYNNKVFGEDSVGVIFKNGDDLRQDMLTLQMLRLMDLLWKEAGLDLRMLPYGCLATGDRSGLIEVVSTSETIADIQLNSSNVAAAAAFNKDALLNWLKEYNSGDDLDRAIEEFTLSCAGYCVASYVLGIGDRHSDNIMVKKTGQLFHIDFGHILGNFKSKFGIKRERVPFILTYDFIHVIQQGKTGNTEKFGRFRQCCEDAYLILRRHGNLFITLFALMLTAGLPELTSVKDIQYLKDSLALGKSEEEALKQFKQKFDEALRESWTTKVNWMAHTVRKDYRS
In data set [14] the target is Phosphatidylinositol 4,5-bisphosphate 3-kinase catalytic subunit gamma isoform (Homo sapiens, UniProt P48736). The data set can be described thus: Inhibition of human PI3K p120gamma using phosphatidylinositol 4,5-bisphosphate as substrate after 30 mins by HTRF assay.
Sequence of Phosphatidylinositol 4,5-bisphosphate 3-kinase catalytic subunit gamma isoform (P48736 whole entry, canonical isoform): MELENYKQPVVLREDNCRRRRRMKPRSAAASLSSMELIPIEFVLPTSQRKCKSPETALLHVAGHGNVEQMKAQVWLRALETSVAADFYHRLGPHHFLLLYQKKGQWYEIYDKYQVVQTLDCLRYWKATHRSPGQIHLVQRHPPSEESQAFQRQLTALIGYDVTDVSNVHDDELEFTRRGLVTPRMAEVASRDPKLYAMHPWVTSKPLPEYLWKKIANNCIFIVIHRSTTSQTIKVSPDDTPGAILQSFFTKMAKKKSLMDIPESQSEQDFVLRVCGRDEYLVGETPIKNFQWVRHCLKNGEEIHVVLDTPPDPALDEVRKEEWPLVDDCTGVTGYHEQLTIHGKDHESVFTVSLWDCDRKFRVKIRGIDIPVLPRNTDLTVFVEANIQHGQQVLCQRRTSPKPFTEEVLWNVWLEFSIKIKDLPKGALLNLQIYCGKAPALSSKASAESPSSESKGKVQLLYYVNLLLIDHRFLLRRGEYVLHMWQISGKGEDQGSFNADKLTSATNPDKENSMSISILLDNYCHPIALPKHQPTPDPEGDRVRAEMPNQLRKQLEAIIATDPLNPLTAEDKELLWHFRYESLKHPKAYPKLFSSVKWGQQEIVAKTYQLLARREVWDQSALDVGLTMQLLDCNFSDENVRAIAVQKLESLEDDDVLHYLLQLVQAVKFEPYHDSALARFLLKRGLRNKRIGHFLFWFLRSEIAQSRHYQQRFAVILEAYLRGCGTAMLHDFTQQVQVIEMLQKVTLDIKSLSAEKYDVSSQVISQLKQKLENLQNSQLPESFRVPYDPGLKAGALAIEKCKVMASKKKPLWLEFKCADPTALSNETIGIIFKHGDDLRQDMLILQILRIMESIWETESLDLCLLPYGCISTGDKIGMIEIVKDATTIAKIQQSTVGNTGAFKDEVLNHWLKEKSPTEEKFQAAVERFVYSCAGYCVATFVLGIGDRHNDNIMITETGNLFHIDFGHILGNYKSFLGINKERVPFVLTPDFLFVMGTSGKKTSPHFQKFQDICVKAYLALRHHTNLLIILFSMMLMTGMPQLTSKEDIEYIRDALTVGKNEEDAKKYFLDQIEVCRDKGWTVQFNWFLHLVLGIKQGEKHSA
Data set [15] can be described thus: Half life in mouse at 1 mg/kg, iv. In kind it is ADME, organism-based. The note with it: in vivo. An outline of the steps: as §3
A short description of data set [16]: Protein binding in rat plasma. In kind it is ADME, cell-free.
For data set [17], the target named is T2, Serine/threonine-protein kinase mTOR. In words: Inhibition of mTOR (unknown origin) using ULight-4E-BP1(Thr37/46) peptide as substrate measured after 2 hrs by HTRF assay.
In the next data set the test system is Mus musculus. In words: Toxicity in Balb/c mouse xenografted with human PC3M cells assessed as body weight loss at 1 to 10 mg/kg, po administered once daily for 21 days measured daily during compound dosing. The format is organism-based. The note with it: in vivo, 504 h. In outline: as §4
Data set [18] is described as follows: Clearance in mouse at 1 mg/kg, iv. In kind it is ADME, organism-based. The note with it: in vivo. In outline: as §3

Sequence of PI3-kinase p110-delta/p85-alpha (P27986 whole entry): as the sequence (P27986 whole entry, canonical isoform) above
Sequence of PI3-kinase p110-delta/p85-alpha (O00329 whole entry): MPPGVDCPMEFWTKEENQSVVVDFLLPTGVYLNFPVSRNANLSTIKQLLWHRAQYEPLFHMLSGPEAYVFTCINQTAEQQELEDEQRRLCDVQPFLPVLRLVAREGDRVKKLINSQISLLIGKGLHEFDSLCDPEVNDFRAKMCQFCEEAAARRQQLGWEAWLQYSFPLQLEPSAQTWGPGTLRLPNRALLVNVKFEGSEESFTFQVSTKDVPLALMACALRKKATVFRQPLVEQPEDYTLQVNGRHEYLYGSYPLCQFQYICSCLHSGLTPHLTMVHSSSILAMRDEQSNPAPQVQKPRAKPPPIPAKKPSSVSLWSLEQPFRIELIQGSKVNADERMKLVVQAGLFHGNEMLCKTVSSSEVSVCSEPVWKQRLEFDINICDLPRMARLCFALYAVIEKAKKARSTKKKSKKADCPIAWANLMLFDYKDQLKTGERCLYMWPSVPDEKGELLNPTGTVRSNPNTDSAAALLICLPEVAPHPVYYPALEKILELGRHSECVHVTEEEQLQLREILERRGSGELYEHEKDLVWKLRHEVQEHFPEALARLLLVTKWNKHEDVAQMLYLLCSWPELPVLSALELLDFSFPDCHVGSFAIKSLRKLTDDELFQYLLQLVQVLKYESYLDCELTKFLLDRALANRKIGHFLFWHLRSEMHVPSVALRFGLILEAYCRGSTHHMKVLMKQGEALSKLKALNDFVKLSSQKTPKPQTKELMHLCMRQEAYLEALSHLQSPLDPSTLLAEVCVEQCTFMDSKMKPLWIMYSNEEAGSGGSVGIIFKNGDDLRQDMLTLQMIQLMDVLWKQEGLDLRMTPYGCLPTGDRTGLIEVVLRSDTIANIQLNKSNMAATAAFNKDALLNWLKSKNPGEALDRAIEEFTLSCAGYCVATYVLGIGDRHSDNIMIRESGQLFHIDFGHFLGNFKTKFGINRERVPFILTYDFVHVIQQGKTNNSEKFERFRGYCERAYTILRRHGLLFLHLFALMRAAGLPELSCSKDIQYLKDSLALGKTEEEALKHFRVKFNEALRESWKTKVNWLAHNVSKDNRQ

In the case of `CCc1ncc(-c2ccc3nccc(=O)n3c2)cc1NS(=O)(=O)c1ccc(F)cc1F`, in data set [1], the inhibition stood at 86%.
Consider `Cc1ncc(-c2ccc3nccc(=O)n3c2)cc1NS(=O)(=O)c1ccc(F)cc1F`, for which, in data set [1], the inhibition is 81%.
In the case of `COc1ncc(-c2ccc3ncc(Cl)c(=O)n3c2)cc1NS(=O)(=O)c1ccc(F)cc1F`, the fraction unbound was 0.005 in data set [2], less than 0.01 in data set [12] and less than 0.01 in data set [16]. Also, the IC50 in data set [3] is 11.6 nM; in data set [4], 89.2 nM; in [7], 3.4 nM; in data set [10] it was 16 nM; against PI3K p110 beta/p85 alpha, 34 nM; in data set [14], 1 nM. This molecule registered an IC50 in data set [17] of 4.7 nM. In addition, the AUC(0-t) in [5] came out at 38600 ng·h/mL; in data set [11] it was 11900 ng·h/mL. For the same molecule, the concentration in data set [6] peaked (Cmax) at 5450 ng/mL. In data set [8], the Vd was determined as 0.472 L/kg. The Tmax in data set [9] was 2.67 h. The TGI entry in the data set on PC-3M was “Dose-dependent effect”. In addition, the bioavailability in data set [13] came to 108%. In addition, the inhibition in data set [1] worked out at 93%. The same molecule gave a half-life in [15] of 3 h. The Activity entry in the data set on Mus musculus was “Non-Toxic”. The clearance in data set [18] was 1.4 mL/min/kg.
Regarding `COc1ncc(-c2cnc3nccc(-c4cnn(C)c4)c3c2)cc1NS(=O)(=O)c1ccc(F)cc1F`, the inhibition in data set [1] is 47%.
As for `COc1ncc(-c2ccc3nccc(=O)n3c2)cc1NS(=O)(=O)c1ccc(C(F)(F)F)cc1`, the IC50 in [3] turned out to be 48.7 nM; in data set [4] it was 163 nM. For the same molecule, in data set [1], the inhibition was 94%.
With `COc1ncc(-c2ccc3nccc(=O)n3c2)cc1NS(=O)(=O)c1cc(F)ccc1F`, the IC50 in [3] amounted to 45 nM; in data set [4], 108 nM. Moreover, the inhibition in data set [1] stood at 96%.
`CCS(=O)(=O)Nc1cc(-c2ccc3nccc(=O)n3c2)cnc1OC`: in data set [1], the inhibition was found to be 53%.
`COc1ccc(S(=O)(=O)Nc2cc(-c3ccc4nccc(=O)n4c3)cnc2OC)cc1`: the IC50 was found to be 54.1 nM in data set [3] and 138 nM in [4]. For the same molecule, the inhibition in data set [1] came to 95%.
On to `CCOc1ncc(-c2ccc3nccc(=O)n3c2)cc1NS(=O)(=O)c1ccccc1F`, for which the inhibition in data set [1] was 60%.
For `COc1ncc(-c2ccc3nccc(=O)n3c2)cc1NS(=O)(=O)c1ccc(Cl)cc1`, the IC50 in data set [3] worked out at 48.8 nM; in [4], 223 nM. For the same molecule, the inhibition in data set [1] is 96%.
For the molecule `COc1ncc(-c2ccc3nccc(=O)n3c2)cc1NS(=O)(=O)c1ccc(F)cc1`, the IC50 in [3] is 80.7 nM; in data set [4], 106 nM. The inhibition in [1] amounted to 95%.
`COc1ncc(-c2ccc3nccc(=O)n3c2)cc1NS(=O)(=O)C1CC1`: the inhibition in [1] was 76%.
For the molecule `COc1ncc(-c2ccc3nccc(=O)n3c2)cc1NS(=O)(=O)c1cccc(F)c1`, the figures for the IC50 in data set [3] and in [4] were 67 nM and 64 nM, respectively. Also, in data set [1], the inhibition came out at 96%.
`COc1ncc(-c2ccc3ncc(C)c(=O)n3c2)cc1NS(=O)(=O)c1ccc(F)cc1F`: the IC50 is 27.9 nM in data set [3] and 119 nM in data set [4]. Also, the inhibition in [1] was determined as 90%.
As to `COc1ncc(-c2cc3c(N4CCNC(=O)C4)ncnc3cn2)cc1NS(=O)(=O)c1ccc(F)cc1F`, the inhibition in data set [1] amounted to 50%.
`O=c1ccnc2ccc(-c3cnc(Cl)c(NS(=O)(=O)c4ccccc4F)c3)cn12`: the IC50 in data set [3] is 34.4 nM; in data set [4], more than 400 nM. In addition, the inhibition in data set [1] amounted to 91%.
With `COc1ncc(-c2ccc3nccc(=O)n3c2)cc1NS(=O)(=O)c1ccccc1F`, the IC50 is 141 nM in [3] and more than 400 nM in data set [4]. The inhibition in [1] came out at 94%.
`COc1ncc(-c2ccc3nccc(=O)n3c2)cc1NS(=O)(=O)c1ccc(F)cc1F`: the figures for the fraction unbound in data set [2], in data set [12] and in data set [16] were 0.019, 0.005 and 0.008, respectively. Also, the IC50 in data set [3] was 16 nM; in [4], 66 nM; in [7] it was 3.1 nM; in data set [17], 19.2 nM. Moreover, the AUC(0-t) in [5] was 13800 ng·h/mL; in [11] it was 3280 ng·h/mL. In data set [6], this molecule showed a Cmax of 4080 ng/mL. Besides, the Vd in data set [8] turned out to be 0.443 L/kg. Further, the Tmax in data set [9] worked out at 0.333 h. In [13], the bioavailability was 139%. In addition, the inhibition in [1] was 98%. The molecule further showed a half-life in data set [15] of 1 h. The molecule further displayed a clearance in [18] of 5.15 mL/min/kg.
As to `COc1ncc(-c2ccc3nccc(=O)n3c2)cc1NS(=O)(=O)CC(F)(F)F`, the inhibition in data set [1] amounted to 78%.
Take `CCc1ncc(-c2ccc3nccc(=O)n3c2)cc1NS(=O)(=O)c1ccccc1F`: the inhibition in data set [1] stood at 81%.
In the case of `CCOc1cnc2ccc(-c3cnc(OC)c(NS(=O)(=O)c4ccc(F)cc4F)c3)cn2c1=O`, the inhibition in data set [1] is 76%.
Consider `COc1ncc(-c2cn3c(=O)ccnc3cn2)cc1NS(=O)(=O)c1ccc(F)cc1F`, for which, in data set [1], the inhibition amounted to 29%.
Turning to `COc1ncc(-c2ccc3nccc(=O)n3c2)cc1NS(=O)(=O)c1ccc(C#N)cc1`, the IC50 in data set [3] turned out to be 57.4 nM; in [4] it was 246 nM. The inhibition in data set [1] is 94%.
Consider `Cc1ncc(-c2ccc3nccc(=O)n3c2)cc1NS(=O)(=O)c1ccccc1F`, for which, in data set [1], the inhibition is 82%.
On to `O=c1ccnc2ccc(-c3cnc(Cl)c(NS(=O)(=O)c4ccc(F)cc4F)c3)cn12`, for which the IC50 in data set [3] is 32.8 nM; in data set [4], more than 400 nM. The inhibition in data set [1] is 92%.
`COc1ncc(-c2ccc3nncc(N4CCOCC4)c3c2)cc1NS(=O)(=O)c1ccc(F)cc1F`: in [1], the inhibition is 75%.
As to `COc1ncc(-c2ccc3nccc(=O)n3c2)cc1NS(=O)(=O)c1ccccc1`, the IC50 in [3] was determined as 98.8 nM; in data set [4] it was 198 nM. For the same molecule, in [1], the inhibition is 95%.
For `COc1ncc(-c2ccc3nccc(=O)n3c2)cc1NS(=O)(=O)c1cc(F)cc(F)c1`, the IC50 in [3] came out at 78.2 nM; in data set [4] it was 77.2 nM. Besides, the inhibition in data set [1] turned out to be 98%.
As for `COc1ncc(-c2ccc3nccc(=O)n3n2)cc1NS(=O)(=O)c1ccc(F)cc1F`, the inhibition in data set [1] was determined as 63%.
In the case of `COc1ncc(-c2ccc3nccc(=O)n3c2)cc1NS(=O)(=O)c1ccccc1C`, the IC50 in data set [3] was found to be 23.9 nM; in [4], 153 nM. Further, the inhibition in data set [1] came out at 94%.
For the molecule `Cc1ncc(-c2ccc3nccc(=O)n3c2)cc1NS(=O)(=O)c1ccc(F)cc1`, the inhibition in data set [1] came to 85%.
